These results are taken from ChEMBL document CHEMBL2375213, “Synthesis and anticancer activity of novel spiro-isoxazoline and spiro-isoxazolidine derivatives of α-santonin” (Eur J Med Chem, 2013).

One test deals with HEp-2. Briefly: Antiproliferative activity against human Hep2 cells after 48 hrs by sulforhodamine B assay. Particulars: HEp-2, 48 h. The class given is functional, cell-based.
Another test relates to MCF7. Briefly: Antiproliferative activity against human MCF7 cells after 48 hrs by sulforhodamine B assay. The class given is functional, cell-based. Particulars: MCF7, 48 h.
In test [1] the test system is PC-3. Briefly: Cell cycle arrest in human PC3 cells assessed as accumulation at subG1 phase at 1 uM after 24 hrs by propidium iodide staining-based FACS flow cytometric analysis (reference value: 13.1%). The class given is functional. Put shortly:
(§1)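 PC-3 cells (1×10^6/well) exposed 24 h to test agent at 1, 5 or 10 μM. Cells washed twice in ice-cold PBS, fixed in 70% ethanol for 30 min, then treated with RNase A (0.1 mg/mL, 37 °C, 30 min). Propidium iodide staining 30 min on ice in the dark. DNA content read by flow cytometry with 488 nm excitation and doublet discrimination, 10,000 events.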

Test [2] has as its system PC-3. Briefly: Cell cycle arrest in human PC3 cells assessed as accumulation at M phase at 5 uM after 24 hrs by propidium iodide staining-based FACS flow cytometric analysis (reference value: 3%). The format is functional. Put shortly:
as §1

Test [3] concerns PC-3. Description: Cell cycle arrest in human PC3 cells assessed as accumulation at subG1 phase at 10 uM after 24 hrs by propidium iodide staining-based FACS flow cytometric analysis (reference value: 13.1%). The class given is functional. The essentials:
as §1

The test system of test [4] is PC-3. Briefly: Cell cycle arrest in human PC3 cells assessed as accumulation at M phase at 1 uM after 24 hrs by propidium iodide staining-based FACS flow cytometric analysis (reference value: 3%). The class given is functional. The essentials:
as §1

Test [5] relates to PC-3. Briefly: Cell cycle arrest in human PC3 cells assessed as accumulation at M phase at 10 uM after 24 hrs by propidium iodide staining-based FACS flow cytometric analysis (reference value: 3%). The class given is functional. Put shortly:
as §1

Test [6] relates to PC-3. Description: Cell cycle arrest in human PC3 cells assessed as accumulation at S phase at 1 uM after 24 hrs by propidium iodide staining-based FACS flow cytometric analysis (reference value: 8.5%). The format is functional. The essentials: as §1
The subject of a further test is A549. Description: Antiproliferative activity against human A549 cells after 48 hrs by sulforhodamine B assay. The class given is functional, cell-based. Conditions: A549, 48 h.
Test [7] has as its system PC-3. Description: Antiproliferative activity against human PC3 cells after 48 hrs by sulforhodamine B assay. The format is functional, cell-based. Particulars: PC-3, 48 h.
Test [8] concerns PC-3. Description: Cell cycle arrest in human PC3 cells assessed as accumulation at S phase at 10 uM after 24 hrs by propidium iodide staining-based FACS flow cytometric analysis (reference value: 8.5%). The class given is functional. The essentials: as §1
Test [9] deals with PC-3. Description: Cell cycle arrest in human PC3 cells assessed as accumulation at S phase at 5 uM after 24 hrs by propidium iodide staining-based FACS flow cytometric analysis (reference value: 8.5%). The class given is functional. Put shortly:
as §1

The test system of test [10] is PC-3. Briefly: Cell cycle arrest in human PC3 cells assessed as accumulation at G0/G1 phase at 10 uM after 24 hrs by propidium iodide staining-based FACS flow cytometric analysis (reference value: 68.2%). The class given is functional. The essentials:
as §1

Test [11] relates to PC-3. Description: Cell cycle arrest in human PC3 cells assessed as accumulation at subG1 phase at 5 uM after 24 hrs by propidium iodide staining-based FACS flow cytometric analysis (reference value: 13.1%). The class given is functional. The essentials: as §1
A further test has as its system HCT-116. Description: Antiproliferative activity against human HCT116 cells after 48 hrs by sulforhodamine B assay. The class given is functional, cell-based. Particulars: HCT-116, 48 h.
The test system of test [12] is PC-3. Briefly: Cell cycle arrest in human PC3 cells assessed as accumulation at G0/G1 phase at 1 uM after 24 hrs by propidium iodide staining-based FACS flow cytometric analysis (reference value: 68.2%). The format is functional. Put shortly:
as §1

The subject of test [13] is PC-3. Briefly: Cell cycle arrest in human PC3 cells assessed as accumulation at G0/G1 phase at 5 uM after 24 hrs by propidium iodide staining-based FACS flow cytometric analysis (reference value: 68.2%). The class given is functional. The essentials: as §1
In the next test the test system is THP-1. Briefly: Antiproliferative activity against human THP1 cells after 48 hrs by sulforhodamine B assay. The format is functional, cell-based. Particulars: THP-1, 48 h.
Test [14] has as its system PC-3. Briefly: Cell cycle arrest in human PC3 cells assessed as accumulation at subG1 phase after 24 hrs by propidium iodide staining-based FACS flow cytometric analysis. The format is functional. The essentials: as §1
The target of test [15] is Transcription factor p65 (Homo sapiens) (UniProt Q04206). Briefly: Inhibition of NFkappaB p65 in nuclear extract of human PC3 cells assessed as reduction in binding to consensus DNA sequence at 5 uM after 24 hrs relative to control. The class given is cell-based. Conditions: PC-3. The essentials:
(§2)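 PC-3 cells (5×10^6) treated 24 h at varied concentrations. Nuclear extract made by hypotonic lysis (HEPES/KOH pH 7.9) followed by high-salt extraction. Nuclear protein (20 µg) incubated overnight at 4 °C in wells carrying immobilized NF-κB DNA consensus element, then anti-p65 primary antibody 1 h and HRP secondary 1 h. Substrate 30 min, OD 450 nm, normalized to untreated control = 100%.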

Test [16] has the same target. Description: Inhibition of NFkappaB p65 in nuclear extract of human PC3 cells assessed as reduction in binding to consensus DNA sequence at 1 uM after 24 hrs relative to control. The format is cell-based. Particulars: PC-3. Put shortly: as §2
For test [17] the target is unchanged. Briefly: Inhibition of NFkappaB p65 in nuclear extract of human PC3 cells assessed as reduction in binding to DNA response element after 24 hrs. The class given is cell-based. Conditions: PC-3. The essentials: as §2
Test [18] has the same target. Description: Inhibition of NFkappaB p65 in nuclear extract of human PC3 cells assessed as reduction in binding to consensus DNA sequence at 10 uM after 24 hrs relative to control. The format is cell-based. Conditions: PC-3. The essentials:
as §2

Sequence of Transcription factor p65 (Homo sapiens) (Q04206 whole entry): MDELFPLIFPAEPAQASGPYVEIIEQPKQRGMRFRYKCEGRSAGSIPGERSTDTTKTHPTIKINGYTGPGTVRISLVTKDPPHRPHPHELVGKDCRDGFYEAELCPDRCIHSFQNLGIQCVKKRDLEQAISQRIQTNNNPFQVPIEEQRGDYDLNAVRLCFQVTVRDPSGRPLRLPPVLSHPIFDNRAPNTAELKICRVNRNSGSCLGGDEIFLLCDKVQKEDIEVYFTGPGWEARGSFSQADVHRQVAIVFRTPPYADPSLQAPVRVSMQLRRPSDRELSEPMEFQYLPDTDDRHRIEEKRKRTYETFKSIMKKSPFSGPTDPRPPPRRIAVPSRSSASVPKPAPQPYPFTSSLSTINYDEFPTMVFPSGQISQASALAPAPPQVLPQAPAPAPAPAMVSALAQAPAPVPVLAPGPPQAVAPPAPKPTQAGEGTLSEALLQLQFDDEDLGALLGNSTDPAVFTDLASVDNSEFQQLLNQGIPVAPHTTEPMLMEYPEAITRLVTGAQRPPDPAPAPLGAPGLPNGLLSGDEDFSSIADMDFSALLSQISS

As to `CC1=C2[C@H]3OC(=O)C4(C[C@H](c5ccc(Br)cc5)N(c5ccccc5)O4)[C@@H]3CC[C@@]2(C)C=CC1=O` (stereo not given in full), the IC50 was determined as 100 µM with HEp-2; 0.8 µM with MCF7; 100 µM with A549; 0.1 µM with PC-3 [7]; 100 µM in the test on HCT-116; 0.3 µM in the test on THP-1. Besides, the Activity in the test on PC-3 [1] is reported as 33.8%; with PC-3 [2], 0.8%; in the test with PC-3 [3], 42.8%; in the test with PC-3 [4], 1.6%; with PC-3 [5] it was 1.3%; with PC-3 [6] it was 4.2%. Further, the Activity is 4.9% with PC-3 [8]; 4.4% with PC-3 [9]; 53.2% in the test with PC-3 [10]; 34.7% in the test with PC-3 [11]; 55.3% in the test with PC-3 [12]; 55.8% in the test with PC-3 [13]. Moreover, the Activity result with PC-3 [14] is “Dose-dependent effect”.
On to `CC1=C2[C@H]3OC(=O)C4(C[C@@H](c5ccc(Br)cc5)N(c5ccccc5)O4)[C@@H]3CC[C@@]2(C)C=CC1=O` (stereo not given in full), for which the IC50 was 65 µM with HEp-2; 0.3 µM in the test on MCF7; 31 µM in the test with A549; 0.01 µM in the test with PC-3 [7]; 37 µM in the test with HCT-116; 0.5 µM in the test with THP-1. In addition, the inhibition is 43% in test [15], 20% in test [16], “Dose-dependent effect” in test [17] and 57% in test [18]. For the same compound, the Activity in the test with PC-3 [1] is given as 25.6%; with PC-3 [2] it was 1.2%; with PC-3 [3], 67.9%; in the test with PC-3 [4] it was 2%; in the test with PC-3 [5] it was 0.4%; in the test with PC-3 [6] it was 6.2%. For the same compound, the Activity amounted to 0.4% in the test on PC-3 [8]; 4.5% in the test on PC-3 [9]; 3.1% in the test with PC-3 [10]; 39.7% in the test on PC-3 [11]; 60.9% with PC-3 [12]; 43.5% in the test with PC-3 [13]. Moreover, in the test on PC-3 [14], the Activity result was “Dose-dependent effect”.
As to `CC1=C2[C@H]3OC(=O)C4(CC(c5ccc(F)cc5)=NO4)[C@@H]3CC[C@@]2(C)C=CC1=O` (stereo not given in full), the IC50 turned out to be 100 µM in the test on HEp-2; 100 µM in the test with MCF7; 61 µM in the test with A549; 100 µM with PC-3 [7]; 100 µM in the test with HCT-116; 100 µM in the test with THP-1.
On to `CC1=C2[C@H]3OC(=O)C4(C[C@H](c5ccc(F)c(Br)c5)N(c5ccccc5)O4)[C@@H]3CC[C@@]2(C)C=CC1=O` (stereo not given in full), for which the IC50 in the test on HEp-2 came out at 3.7 µM; with MCF7, 0.2 µM; in the test on A549 it was 19 µM; in the test with PC-3 [7] it was 0.9 µM; with HCT-116, 100 µM; in the test with THP-1, 2.3 µM.
As to `CC1=C2[C@H]3OC(=O)C4(CC(c5cc(Cl)ccc5Cl)=NO4)[C@@H]3CC[C@@]2(C)C=CC1=O` (stereo not given in full), the 50% inhibitory concentration (IC50) in the test with HEp-2 was 100 µM; with MCF7, 39 µM; in the test on A549, 100 µM; in the test on PC-3 [7], 100 µM; with HCT-116, 61 µM; in the test with THP-1, 100 µM.
As for `CC1=C2[C@H]3OC(=O)C4(C[C@H](c5cc(Cl)ccc5Cl)N(c5ccccc5)O4)[C@@H]3CC[C@@]2(C)C=CC1=O` (stereo not given in full), the IC50 came out at 100 µM in the test with HEp-2; 0.1 µM in the test on MCF7; 77 µM with A549; 0.7 µM in the test on PC-3 [7]; 32 µM in the test on HCT-116; 0.2 µM with THP-1.
`CC[C@@]1(O)C(=O)OCc2c1cc1n(c2=O)Cc2cc3ccccc3nc2-1` [CAMPTOTHECIN]: the Activity is reported as 4.76% with PC-3 [2], 4.94% in the test with PC-3 [9], 60.44% in the test with PC-3 [11] and 30.17% with PC-3 [13].
